Series [1] has as its system Intestine. Put plainly: Drug uptake in intestine of mouse xenografted with human U87 cells at 100 uCi, iv after 60 to 120 mins by PET analysis. In kind it is ADME, organism-based, U-87MG ATCC. Conditions: in vivo; call rule not given here. The gist of the method: (§1)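 Nude mice carried K562, U87 or U87WT tumor cells injected in Matrigel (200 μl) into the dorsal shoulder areas. [18F]STI-571, labeled by nucleophilic substitution, was given at 100 μCi/mouse i.v. MicroPET imaging was done at 30, 60 and 90 min, with images also shown at 60 and 120 min. Some mice were sacrificed at 60 or 90 min for tissue sampling and autoradiography.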
(In xenograft studies the graft and the host belong to different species.)

Series [2] concerns Intestine. Put plainly: Drug uptake in intestine of mouse xenografted with human U87WT cells expressing human wild type c-KIT at 100 uCi, iv after 60 to 120 mins by PET analysis. In kind it is ADME, organism-based. Particulars: in vivo. The method, boiled down:
as §1

Series [3] has as its system Intestine. Nature of the series: Drug uptake in intestine of mouse xenografted with human K562 cells expressing Bcr-Abl at 100 uCi, iv after 60 to 120 mins by PET analysis. Conditions: in vivo. The format is ADME, organism-based. The gist of the method:
as §1

Series [4] concerns Liver. Nature of the series: Drug uptake in liver of mouse xenografted with human U87 cells at 100 uCi, iv after 60 to 120 mins by PET analysis. The format is ADME, organism-based, U-87MG ATCC. Particulars: in vivo. The method, boiled down: as §1
For series [5], the system named is Liver. Nature of the series: Drug uptake in liver of mouse xenografted with human U87WT cells expressing human wild type c-KIT at 100 uCi, iv after 60 to 120 mins by PET analysis. The format is ADME, organism-based. Conditions: in vivo. The method, boiled down: as §1
Series [6] has as its system Liver. Put plainly: Drug uptake in liver of mouse xenografted with human K562 cells expressing Bcr-Abl at 100 uCi, iv after 60 to 120 mins by PET analysis. Conditions: in vivo. In kind it is ADME, organism-based. The gist of the method:
as §1

Series [7] has as its system Tumour. Nature of the series: Drug uptake in tumor of mouse xenografted with human U87 cells at 100 uCi, iv after 60 to 120 mins by PET analysis. The format is ADME, organism-based, Neoplasm, U-87MG ATCC. Conditions: in vivo. The method, boiled down:
as §1

Series [8] deals with Tumour. Nature of the series: Drug uptake in tumor of mouse xenografted with human U87WT cells expressing human wild type c-KIT at 100 uCi, iv after 60 to 120 mins by PET analysis. The format is ADME, organism-based, Neoplasm. Conditions: in vivo. The gist of the method:
as §1

Series [9] is described as follows: Drug uptake in mouse digestive tract xenografted with human U87 cells at 100 uCi, iv after 15 to 120 mins by PET analysis. The format is ADME, organism-based, U-87MG ATCC. Conditions: in vivo. The gist of the method: as §1
The nature of series [10]: Drug uptake in mouse digestive tract xenografted with human U87WT cells expressing human wild type c-KIT at 100 uCi, iv after 15 to 120 mins by PET analysis. In kind it is ADME, organism-based. Conditions: in vivo. The method, boiled down: as §1
The nature of series [11]: Drug uptake in mouse digestive tract xenografted with human K562 cells expressing Bcr-Abl at 100 uCi, iv after 15 to 120 mins by PET analysis. The format is ADME, organism-based. Conditions: in vivo. The gist of the method: as §1
The subject of series [12] is Tumour. Nature of the series: Drug uptake in tumor of mouse xenografted with human K562 cells expressing Bcr-Abl at 100 uCi, iv after 60 to 120 mins by PET analysis. Particulars: in vivo. The format is ADME, organism-based, Neoplasm. The method, boiled down:
as §1

A short description of series [13]: Drug uptake in mouse right shoulder xenografted with human U87 cells at 100 uCi, iv after 15 to 120 mins by PET analysis. In kind it is ADME, organism-based, U-87MG ATCC. Conditions: in vivo, in the assay text read “U87WT cells” for “U87 cells”. The gist of the method:
as §1

A short description of series [14]: Drug uptake in mouse right shoulder xenografted with human U87WT cells expressing human wild type c-KIT at 100 uCi, iv after 15 to 120 mins by PET analysis. The format is ADME, organism-based. Conditions: in vivo. The gist of the method: as §1
Series [15] in a line: Drug uptake in mouse right shoulder xenografted with human K562 cells expressing Bcr-Abl at 100 uCi, iv after 15 to 120 mins by PET analysis. In kind it is ADME, organism-based. Conditions: in vivo. The gist of the method:
as §1

A short description of series [16]: Drug uptake in human U87WT cells expressing human wild type c-KIT after 1 to 2 hrs. The format is ADME, cell-based. The method, boiled down:
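Cells were incubated with [18F]STI-571, and tracer accumulation and washout were measured at 1 and 2 h. U87WT cells were made by retroviral transduction of U87 cells with wild-type human c-KIT receptor. Specificity was tested by blocking with excess unlabelled STI-571.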

In series [17] the test system is K562. Nature of the series: Drug uptake in human K562 cells expressing Bcr-Abl incubated for 1 to 2 hrs measured after drug washout. In kind it is ADME, cell-based.
The subject of series [18] is K562. Nature of the series: Drug uptake in human K562 cells expressing Bcr-Abl after 1 to 2 hrs. The format is ADME, cell-based.
For series [19], the system named is K562. Put plainly: Drug uptake in human K562 cells expressing Bcr-Abl after 30 to 210 mins in presence of unlabelled STI-571. In kind it is ADME, cell-based.
In series [20] the test system is K562. Nature of the series: Drug uptake in human K562 cells expressing Bcr-Abl after 30 mins. The format is ADME, cell-based. Particulars: k562, 0.5 h.
Series [21] can be described thus: Drug uptake in human wild-type U87 cells incubated for 1 to 2 hrs measured after drug washout.
For a further series, the target named is Bcr/Abl fusion protein (Homo sapiens, UniProt P00519). Put plainly: Inhibition of Bcr-Abl (unknown origin) phosphorylation by spectrophotometric assay. In kind it is protein assay.
The test system of series [22] is Intestine. Put plainly: Drug uptake in intestine of mouse xenografted with human U87 cells after 45 mins by PET analysis. Conditions: in vivo, 0.75 h. In kind it is ADME, U-87MG ATCC.
Series [23] relates to Intestine. Nature of the series: Drug uptake in intestine of mouse xenografted with human U87WT cells expressing human wild type c-KIT after 45 mins by PET analysis. The format is ADME, tissue-based. Particulars: in vivo, 0.75 h.
A further series deals with Mus musculus. Nature of the series: Drug uptake in mouse xenografted with human K562 cells expressing Bcr-Abl after 45 mins by PET analysis. Particulars: in vivo, 0.75 h. In kind it is ADME, organism-based.

What is called IC50 is the concentration needed to halve the response being measured. A higher IC50 goes with weaker potency.

Sequence of Bcr/Abl fusion protein (P00519 whole entry, the tested form may be a part): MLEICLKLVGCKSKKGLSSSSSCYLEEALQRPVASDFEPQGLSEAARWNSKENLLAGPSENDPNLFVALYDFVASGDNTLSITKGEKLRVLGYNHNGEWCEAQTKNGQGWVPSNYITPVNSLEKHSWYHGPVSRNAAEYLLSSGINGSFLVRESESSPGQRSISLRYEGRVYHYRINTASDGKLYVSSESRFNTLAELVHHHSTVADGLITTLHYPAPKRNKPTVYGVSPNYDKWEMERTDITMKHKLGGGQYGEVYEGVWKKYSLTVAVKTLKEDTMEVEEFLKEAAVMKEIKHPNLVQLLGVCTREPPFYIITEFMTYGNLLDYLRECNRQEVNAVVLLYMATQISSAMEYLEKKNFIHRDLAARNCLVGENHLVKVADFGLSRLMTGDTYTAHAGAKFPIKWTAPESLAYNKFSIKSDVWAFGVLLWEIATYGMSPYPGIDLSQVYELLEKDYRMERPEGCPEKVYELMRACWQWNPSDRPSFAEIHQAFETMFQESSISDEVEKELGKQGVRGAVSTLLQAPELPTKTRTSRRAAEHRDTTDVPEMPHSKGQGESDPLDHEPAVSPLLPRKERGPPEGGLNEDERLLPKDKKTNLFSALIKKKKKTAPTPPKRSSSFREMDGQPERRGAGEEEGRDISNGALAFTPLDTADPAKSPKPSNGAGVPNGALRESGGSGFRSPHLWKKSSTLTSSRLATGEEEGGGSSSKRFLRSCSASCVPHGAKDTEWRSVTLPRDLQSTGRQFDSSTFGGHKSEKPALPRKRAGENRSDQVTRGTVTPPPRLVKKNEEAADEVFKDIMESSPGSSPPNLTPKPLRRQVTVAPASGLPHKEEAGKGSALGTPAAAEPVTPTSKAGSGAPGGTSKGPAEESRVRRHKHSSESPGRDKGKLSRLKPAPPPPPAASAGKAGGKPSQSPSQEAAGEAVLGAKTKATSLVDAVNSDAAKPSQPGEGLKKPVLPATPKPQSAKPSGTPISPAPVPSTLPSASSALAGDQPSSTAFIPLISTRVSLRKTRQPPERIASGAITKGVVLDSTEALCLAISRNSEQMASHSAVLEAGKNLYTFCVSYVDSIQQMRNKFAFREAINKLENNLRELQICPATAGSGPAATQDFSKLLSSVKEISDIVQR
Sequence of Bcr/Abl fusion protein (P11274 whole entry, further chain, the tested form may be a part): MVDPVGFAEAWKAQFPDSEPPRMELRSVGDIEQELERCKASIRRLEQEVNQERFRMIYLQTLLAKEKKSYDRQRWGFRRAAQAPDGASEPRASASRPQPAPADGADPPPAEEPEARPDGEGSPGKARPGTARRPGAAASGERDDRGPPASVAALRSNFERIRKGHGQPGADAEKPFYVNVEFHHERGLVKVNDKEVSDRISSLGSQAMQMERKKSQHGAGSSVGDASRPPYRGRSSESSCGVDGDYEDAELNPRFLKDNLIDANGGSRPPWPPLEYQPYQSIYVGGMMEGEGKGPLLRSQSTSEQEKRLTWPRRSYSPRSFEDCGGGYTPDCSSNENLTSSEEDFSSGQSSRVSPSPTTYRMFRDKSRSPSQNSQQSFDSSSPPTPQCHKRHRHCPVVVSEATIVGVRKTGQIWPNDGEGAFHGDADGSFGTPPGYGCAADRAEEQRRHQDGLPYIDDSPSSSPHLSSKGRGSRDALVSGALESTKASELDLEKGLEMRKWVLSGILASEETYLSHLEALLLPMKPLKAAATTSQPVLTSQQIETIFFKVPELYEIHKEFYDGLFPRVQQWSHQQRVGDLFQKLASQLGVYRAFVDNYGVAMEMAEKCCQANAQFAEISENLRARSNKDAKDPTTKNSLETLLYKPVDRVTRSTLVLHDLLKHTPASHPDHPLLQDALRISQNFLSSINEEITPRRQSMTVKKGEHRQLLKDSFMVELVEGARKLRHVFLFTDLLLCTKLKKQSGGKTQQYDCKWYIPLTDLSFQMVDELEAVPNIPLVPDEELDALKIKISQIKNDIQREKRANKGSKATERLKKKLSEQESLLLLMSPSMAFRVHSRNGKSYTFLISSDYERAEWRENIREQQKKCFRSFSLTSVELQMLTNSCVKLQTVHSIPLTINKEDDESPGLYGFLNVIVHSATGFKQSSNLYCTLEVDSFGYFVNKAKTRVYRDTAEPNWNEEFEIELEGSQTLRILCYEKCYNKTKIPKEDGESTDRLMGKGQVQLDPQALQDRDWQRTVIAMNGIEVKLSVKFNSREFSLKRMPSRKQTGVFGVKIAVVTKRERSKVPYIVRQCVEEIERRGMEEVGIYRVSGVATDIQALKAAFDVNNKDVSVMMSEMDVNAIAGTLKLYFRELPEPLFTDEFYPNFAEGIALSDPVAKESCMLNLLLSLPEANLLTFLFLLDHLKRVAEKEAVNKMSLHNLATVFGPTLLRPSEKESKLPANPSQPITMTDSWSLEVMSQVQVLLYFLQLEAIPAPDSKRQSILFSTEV

Consider `Cc1ccc(NC(=O)c2ccc(CN3CCN(CC[18F])CC3)cc2)cc1Nc1nccc(-c2cccnc2)n1`, for which the Drug uptake result in the series with Intestine [1], in the series with Intestine [2], with Intestine [3], in the series on Liver [4], in the series with Liver [5] and in the series on Liver [6] was “Active” throughout. The Drug uptake entry (in the series with Tumour [7]; in the series with Tumour [8]; in [9]; in [10]; in [11]; in the series on Tumour [12]) was “Active” throughout. The Drug uptake result in [13] was “Active”; in series [14] it was “Active”; in [15], “Active”; in [16], “Not Active”; with K562 [17], “Active”; with K562 [18] it was “Active”. Also, the Drug uptake result is recorded as “Not Active” in the series with K562 [19], “Active” in the series on K562 [20] and “Not Active” in series [21].
The compound `Cc1ccc(NC(=O)c2ccc(CN3CCN(Cc4ccc(I)cc4)CC3)cc2)cc1Nc1nccc(-c2cccnc2)n1` gave an IC50 on Bcr/Abl fusion protein of 739 nM.
Still for that read-out and setting: for `Cc1ccc(NC(=O)c2ccc(CN3CCN(CCO)CC3)cc2)cc1Nc1nccc(-c2cccnc2)n1` the value was 7080 nM; for `Cc1ccc(NC(=O)c2ccc(CN3CCN(CCF)CC3)cc2)cc1Nc1nccc(-c2cccnc2)n1`, 1380 nM.
Regarding `OC[C@H]1O[C@@H](O)[C@H]([18F])[C@@H](O)[C@@H]1O` [FLUDEOXYGLUCOSE-F18], the Drug uptake entry with Intestine [22], with Intestine [23] and with Mus musculus was “Active” throughout.
